Assays:
[1] = target: T1, Kappa-type opioid receptor (Homo sapiens, UniProt P41145); assay: Antagonist activity at human kappa opioid receptor assessed as inhibition of dynorphin A-induced [35S]GTPgammaS binding; type: functional
Mu-type opioid receptor = Mu-type opioid receptor (Homo sapiens, UniProt P35372); assay: Antagonist activity at human mu opioid receptor assessed as inhibition of DAMGO-stimulated [35S]GTPgammaS binding; type: functional
[2] = target: Delta-type opioid receptor (Homo sapiens, UniProt P41143); assay: Antagonist activity at human delta opioid receptor assessed as inhibition of SNC80-stimulated [35S]GTPgammaS binding; type: functional
[3] = target: T1, Kappa-type opioid receptor; assay: Binding affinity to kappa opioid receptor
[4] = target: Voltage-gated inwardly rectifying potassium channel KCNH2 (Homo sapiens, UniProt Q12809)
[5] = Apparent permeability from apical to basolateral side of MDCK cells expressing MDR1; type: ADME, cell-based, Canis lupus familiaris; details: dog
In short: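 MDCK cells stably expressing human MDR1 P-glycoprotein grown as monolayer; apical-to-basolateral transport rate reported in nm/s.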

[6] = Clearance in Sprague-Dawley rat at 2 umol/kg, iv; type: ADME, organism-based; details: in vivo
[7] = Half life in Sprague-Dawley rat at 2 umol/kg, iv; type: ADME, organism-based; details: in vivo
[8] = Volume of distribution at steady state in Sprague-Dawley rat at 2 umol/kg, iv; type: ADME, organism-based; details: in vivo, read-out: Vdss
[9] = Ratio of drug level in brain to plasma in Sprague-Dawley rat at 5 umol/kg, iv; type: ADME, organism-based; details: brain and plasma, read-out: BPR
In short: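 Total brain and plasma concentrations measured 2 h after a 5 µmol/kg intravenous infusion in rats; brain/plasma ratio calculated.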

[10] = Intrinsic clearance in human liver microsomes; type: ADME, Microsome
In short: (§1)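 Standard liver microsomal stability protocol using human or rat liver microsomes; intrinsic clearance expressed per mg microsomal protein per minute.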

[11] = Oral bioavailability in Sprague-Dawley rat at 6 umol/kg, po; type: ADME, organism-based; details: in vivo
[12] = Intrinsic clearance in rat liver microsomes; type: ADME, Microsome; in short: as §1
Plasma = assay: Fraction unbound in rat plasma; type: ADME, cell-free
Rattus norvegicus = assay: Antidiuretic activity against U50488-induced diuresis in sc dosed Sprague-Dawley rat; type: functional; details: Urine, read-out: ID50 (the source's name)

Chain of Voltage-gated inwardly rectifying potassium channel KCNH2 (Q12809 whole entry): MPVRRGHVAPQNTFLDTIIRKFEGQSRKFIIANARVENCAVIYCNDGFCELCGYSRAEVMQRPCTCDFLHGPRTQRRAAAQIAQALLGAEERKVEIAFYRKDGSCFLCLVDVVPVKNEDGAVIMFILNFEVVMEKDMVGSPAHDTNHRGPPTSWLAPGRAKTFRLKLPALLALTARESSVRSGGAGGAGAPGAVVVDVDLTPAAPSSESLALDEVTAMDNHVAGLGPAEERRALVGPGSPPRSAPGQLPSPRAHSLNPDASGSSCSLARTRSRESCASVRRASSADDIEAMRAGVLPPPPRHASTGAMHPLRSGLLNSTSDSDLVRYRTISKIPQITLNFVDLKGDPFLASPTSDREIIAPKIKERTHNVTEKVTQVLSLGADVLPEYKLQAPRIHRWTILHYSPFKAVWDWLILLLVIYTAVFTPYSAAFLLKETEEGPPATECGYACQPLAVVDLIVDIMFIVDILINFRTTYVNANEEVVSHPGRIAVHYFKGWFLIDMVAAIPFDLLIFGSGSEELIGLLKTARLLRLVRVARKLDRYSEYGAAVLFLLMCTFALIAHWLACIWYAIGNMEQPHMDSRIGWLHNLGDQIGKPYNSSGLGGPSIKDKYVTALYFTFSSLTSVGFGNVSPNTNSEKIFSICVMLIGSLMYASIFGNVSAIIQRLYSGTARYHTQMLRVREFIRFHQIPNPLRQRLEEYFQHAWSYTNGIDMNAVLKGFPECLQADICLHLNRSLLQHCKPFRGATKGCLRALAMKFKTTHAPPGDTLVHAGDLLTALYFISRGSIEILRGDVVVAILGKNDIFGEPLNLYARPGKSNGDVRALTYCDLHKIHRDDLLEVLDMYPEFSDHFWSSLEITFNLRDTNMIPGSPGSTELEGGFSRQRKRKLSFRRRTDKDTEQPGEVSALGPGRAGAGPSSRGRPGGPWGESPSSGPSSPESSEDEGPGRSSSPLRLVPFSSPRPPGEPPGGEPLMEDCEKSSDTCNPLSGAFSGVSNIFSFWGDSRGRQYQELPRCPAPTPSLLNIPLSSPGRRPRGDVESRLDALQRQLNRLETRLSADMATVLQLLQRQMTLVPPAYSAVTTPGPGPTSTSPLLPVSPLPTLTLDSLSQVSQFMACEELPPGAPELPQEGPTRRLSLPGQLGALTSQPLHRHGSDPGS
Chain of Mu-type opioid receptor (P35372 whole entry): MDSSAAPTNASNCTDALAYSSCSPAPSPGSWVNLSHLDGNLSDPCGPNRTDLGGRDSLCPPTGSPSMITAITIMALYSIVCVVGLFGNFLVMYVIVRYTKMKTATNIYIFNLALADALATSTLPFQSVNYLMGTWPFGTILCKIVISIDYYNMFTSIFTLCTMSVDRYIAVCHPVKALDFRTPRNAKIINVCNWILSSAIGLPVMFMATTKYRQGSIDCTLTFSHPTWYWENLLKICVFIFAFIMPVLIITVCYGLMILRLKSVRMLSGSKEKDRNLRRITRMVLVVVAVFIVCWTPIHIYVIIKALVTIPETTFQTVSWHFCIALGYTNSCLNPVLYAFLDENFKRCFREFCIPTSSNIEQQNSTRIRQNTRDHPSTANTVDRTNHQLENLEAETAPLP
T1 sequence (P41145 whole entry): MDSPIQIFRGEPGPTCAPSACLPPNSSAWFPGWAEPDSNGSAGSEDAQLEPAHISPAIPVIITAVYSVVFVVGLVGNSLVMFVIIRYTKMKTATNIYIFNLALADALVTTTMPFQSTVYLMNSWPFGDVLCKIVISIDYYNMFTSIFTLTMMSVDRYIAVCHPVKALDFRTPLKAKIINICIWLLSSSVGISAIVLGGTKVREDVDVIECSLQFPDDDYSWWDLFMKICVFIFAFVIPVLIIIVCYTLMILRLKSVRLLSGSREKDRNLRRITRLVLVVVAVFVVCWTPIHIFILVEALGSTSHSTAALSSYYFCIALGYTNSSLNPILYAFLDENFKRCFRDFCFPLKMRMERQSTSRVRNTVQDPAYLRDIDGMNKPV
Chain of Delta-type opioid receptor (P41143 whole entry): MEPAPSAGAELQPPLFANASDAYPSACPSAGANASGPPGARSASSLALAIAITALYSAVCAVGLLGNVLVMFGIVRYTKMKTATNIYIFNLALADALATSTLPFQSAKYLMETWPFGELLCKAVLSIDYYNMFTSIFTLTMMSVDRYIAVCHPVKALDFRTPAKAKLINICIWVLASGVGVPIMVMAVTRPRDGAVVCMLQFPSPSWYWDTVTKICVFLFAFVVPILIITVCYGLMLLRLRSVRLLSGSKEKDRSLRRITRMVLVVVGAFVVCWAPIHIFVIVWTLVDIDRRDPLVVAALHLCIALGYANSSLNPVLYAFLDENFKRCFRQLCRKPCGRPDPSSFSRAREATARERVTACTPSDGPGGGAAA

Row | Compound | IC50 [1] [nM] | IC50 (Mu-type opioid receptor) [nM] | IC50 [2] [nM] | further results
1 | C[C@H](c1ccnc(Cl)c1)N1[C@@H]2CC[C@H]1C[C@H](Oc1cccc(C(N)=O)c1)C2 | 307 | 22900 |  | 
2 | NC(=O)c1cccc(OC2CCN(Cc3ccccc3)CC2)c1 | 585 | > 30000 | > 30000 | Ki [3]: 75 nM
3 | Cn1cc(CN2[C@@H]3CC[C@H]2C[C@H](Oc2cccc(C(N)=O)c2)C3)cn1 | 524 | 9430 | > 27300 | 
4 | NC(=O)c1cccc(O[C@@H]2C[C@H]3CC[C@@H](C2)N3CCCc2ccccc2)c1 | 342 | 659 | 4000 | 
5 | COc1cccc([C@@H](C)N2[C@@H]3CC[C@H]2C[C@H](Oc2cccc(C(N)=O)c2)C3)c1 | 46 | 1050 |  | 
6 | Cc1ccc(CN2[C@@H]3CC[C@H]2C[C@H](Oc2cccc(C(N)=O)c2)C3)o1 | 386 | 10900 | 22000 | 
7 | NC(=O)c1cccc(O[C@@H]2C[C@H]3CC[C@@H](C2)N3Cc2ccccn2)c1 | 3160 | 19000 | > 30000 | IC50 [4]: 1900 nM
8 | NC(=O)c1cccc(O[C@@H]2C[C@H]3CC[C@@H](C2)N3CC2CCCCC2)c1 |  |  |  | Papp A→B [5]: 8.3 ×10⁻⁶ cm/s; clearance [6]: 184 mL/min/kg; half-life [7]: 1 h; Vd [8]: 9.5 L/kg; Kp [9]: 5; microsomal CLint [10]: < 4 µL/min/mg; bioavailability [11]: 1.8%; microsomal CLint [12]: 196 µL/min/mg
9 | Cc1ccc([C@@H](C)N2[C@@H]3CC[C@H]2C[C@H](Oc2cccc(C(N)=O)c2)C3)cn1 |  |  |  | Papp A→B [5]: 9.1 ×10⁻⁶ cm/s; microsomal CLint [10]: < 4 µL/min/mg; PPB (Plasma): 81%; microsomal CLint [12]: 14 µL/min/mg
10 | NC(=O)c1cccc(O[C@@H]2C[C@H]3CC[C@@H](C2)N3CCc2ccccc2)c1 | 754 | 424 | 2150 | 
11 | C[C@@H](c1ccccc1)N1[C@@H]2CC[C@H]1C[C@H](Oc1cccc(C(N)=O)c1)C2 | 20500 | > 30000 |  | 
12 | Cc1ccccc1C(C)N1[C@@H]2CC[C@H]1C[C@H](Oc1cccc(C(N)=O)c1)C2 (stereo partly specified) | 846 | 16800 |  | 
13 | CC(C)(c1ccccc1)N1[C@@H]2CC[C@H]1C[C@H](Oc1cccc(C(N)=O)c1)C2 | 13300 |  |  | 
14 | NC(=O)c1cccc(OC2CCN(CC3CC3)CC2)c1 | 28200 |  |  | Ki [3]: 146 nM
15 | O=C(Nc1cccc(NC(=O)c2cccc(N3CCOCC3)c2)c1)c1cccc(OC2CCN(CC3CC3)CC2)c1 | 77 | > 30000 | > 30000 | Papp A→B [5]: < 1 ×10⁻⁶ cm/s; Ki [3]: 0.5 nM
16 | Cc1ccccc1CN1[C@@H]2CC[C@H]1C[C@H](Oc1cccc(C(N)=O)c1)C2 |  | 17600 | > 30000 | 
17 | CS(=O)(=O)Cc1ccc(CN2[C@@H]3CC[C@H]2C[C@H](Oc2cccc(C(N)=O)c2)C3)cc1 | 39 | 576 | 5390 | 
18 | NC(=O)c1cccc(O[C@@H]2C[C@H]3CC[C@@H](C2)N3CC(=O)Nc2ccccc2)c1 | 345 | 253 | 2670 | IC50 [4]: 720 nM

Row | Compound | IC50 [1] [nM] | IC50 (Mu-type opioid receptor) [nM] | IC50 [2] [nM] | further results
19 | NC(=O)c1cccc(O[C@@H]2C[C@H]3CC[C@@H](C2)N3CC(=O)N2CCCC2)c1 | 3410 | 21100 | > 30000 | IC50 [4]: > 33000 nM
20 | Cc1ccc(CN2[C@@H]3CC[C@H]2C[C@H](Oc2cccc(C(N)=O)c2)C3)s1 |  |  |  | Papp A→B [5]: 13 ×10⁻⁶ cm/s; clearance [6]: 113 mL/min/kg; half-life [7]: 1 h; Vd [8]: 5.1 L/kg; ED50 (Rattus norvegicus): 0.006 µmol/kg; Kp [9]: 4; microsomal CLint [10]: 31 µL/min/mg; bioavailability [11]: 1.7%; PPB (Plasma): 50%; microsomal CLint [12]: 379 µL/min/mg
21 | NC(=O)c1cccc(O[C@@H]2C[C@H]3CC[C@@H](C2)N3Cc2ccncc2)c1 |  |  | > 24700 | 
22 | CC(c1ccncc1)N1[C@@H]2CC[C@H]1C[C@H](Oc1cccc(C(N)=O)c1)C2 (stereo partly specified) |  | > 30000 |  | 
23 | Cc1ccc(C(C)N2[C@@H]3CC[C@H]2C[C@H](Oc2cccc(C(N)=O)c2)C3)s1 (stereo partly specified) | 355 |  |  | 
24 | NC(=O)c1cccc(O[C@@H]2C[C@H]3CC[C@@H](C2)N3Cc2cccnc2)c1 | 431 | 2890 | > 21900 | 
25 | C[C@H](c1ccccc1)N1[C@@H]2CC[C@H]1C[C@H](Oc1cccc(C(N)=O)c1)C2 | 683 | > 24400 |  | 
26 | NC(=O)c1cccc(O[C@@H]2C[C@H]3CC[C@@H](C2)N3Cc2ccc3c(c2)OCO3)c1 | 11 | 307 | 4840 | 
27 | CC(c1ccccc1)N1[C@@H]2CC[C@H]1C[C@H](Oc1cccc(C(N)=O)c1)C2 (stereo partly specified) | 1000 | 19800 |  | 
28 | CC(C)[C@@H](CN1CC[C@@](C)(c2cccc(O)c2)[C@@H](C)C1)NC(=O)[C@H]1Cc2ccccc2CN1 | 0.5 | 41 | 1280 | Ki [3]: 0.3 nM
29 | NC(=O)c1cccc(O[C@@H]2C[C@H]3CC[C@@H](C2)N3CC2CC2)c1 | 6690 | > 30000 | > 30000 | 
30 | Cc1ccc([C@@H](C)N2[C@@H]3CC[C@H]2C[C@H](Oc2cccc(C(N)=O)c2)C3)s1 | 111 |  |  | 
31 | Cc1ccc(CN2[C@@H]3CC[C@H]2C[C@H](Oc2cccc(C(N)=O)c2)C3)cc1 | 49 | 482 | 10900 | 
32 | NC(=O)c1cccc(O[C@@H]2C[C@H]3CC[C@@H](C2)N3C2CCCc3ccccc32)c1 (stereo partly specified) | 2190 | 22700 |  | 
33 | NC(=O)c1cccc(O[C@@H]2C[C@H]3CC[C@@H](C2)N3C2(c3ccccc3)CC2)c1 | 24200 | > 30000 |  | 
34 | NC(=O)c1cccc(O[C@@H]2C[C@H]3CC[C@@H](C2)N3Cc2cccs2)c1 | 215 | 9360 | > 30000 | IC50 [4]: 430 nM
35 | CN1[C@@H]2CC[C@H]1C[C@H](Oc1cccc(C(N)=O)c1)C2 | 12600 |  |  | 
36 | NC(=O)c1cccc(O[C@@H]2C[C@H]3CC[C@@H](C2)N3C2CCCCC2)c1 | 1130 | 9410 |  | 
